Measured values published in ChEMBL document CHEMBL2331531, “Synthesis and biological evaluation of urea derivatives as highly potent and selective rho kinase inhibitors” (J Med Chem, 2013).
pIC50: −log10 of the molar value.

Legend:
CYP2C9 = CYP2C9 (Homo sapiens, UniProt P11712); test: Inhibition of CYP2C9 (unknown origin)-mediated tolbutamide hydroxylation to hydroxy tolbutamide at 10 uM relative to control; format: ADME; settings: probe tolbutamide
[1] = Cmax in Sprague-Dawley rat at 1 mg/kg, iv by LC-MS/MS analysis; format: ADME, organism-based; parameters: dose 1 mg/kg, route intravenous; settings: in vivo
[2] = Inhibition of PKA (unknown origin) after 70 mins by luminescence assay; parameters: species or system Homo sapiens
CYP2D6 = CYP2D6 (Homo sapiens, UniProt P10635); test: Inhibition of CYP2D6 (unknown origin)-mediated bufuralol hydroxylation to 4'-Hydroxybufuralol at 10 uM relative to control; format: ADME; settings: probe bufuralol
Rattus norvegicus = test: (§1) AUC in Sprague-Dawley rat at 1 mg/kg, iv by LC-MS/MS analysis; format: ADME, organism-based, Plasma; parameters: dose 1 mg/kg, route intravenous; settings: in vivo
[3] = Half life in Sprague-Dawley rat at 1 mg/kg, iv by LC-MS/MS analysis; format: ADME, organism-based; parameters: dose 1 mg/kg, route intravenous; settings: in vivo
CYP3A4 = CYP3A4 (Homo sapiens, UniProt P08684); test: Inhibition of CYP3A4 (unknown origin)-mediated midazolam hydroxylation to 1'-Hydroxymidazolam at 10 uM relative to control; format: ADME; settings: probe midazolam
[4] = Volume of distribution in Sprague-Dawley rat at 1 mg/kg, iv by LC-MS/MS analysis; format: ADME, organism-based; parameters: dose 1 mg/kg, route intravenous; settings: in vivo
[5] = target: Rho-associated protein kinase 1 (Homo sapiens, UniProt Q13464); test: Inhibition of ROCK1 (unknown origin) after 4 hrs by HTRF assay
[6] = Oral bioavailability in Sprague-Dawley rat at 2 mg/kg by LC-MS/MS analysis; format: ADME, organism-based; settings: in vivo
[7] = Half life in human liver microsomes; format: ADME, Microsome
CYP1A2 = target: T1, CYP1A2 (Homo sapiens, UniProt P05177); test: Inhibition of CYP1A2 (unknown origin)-mediated phenaceten demethylation to acetaminophen at 10 uM relative to control; format: ADME; settings: probe phenacetin (printed: phenaceten)
T1 sequence (P05177 whole entry): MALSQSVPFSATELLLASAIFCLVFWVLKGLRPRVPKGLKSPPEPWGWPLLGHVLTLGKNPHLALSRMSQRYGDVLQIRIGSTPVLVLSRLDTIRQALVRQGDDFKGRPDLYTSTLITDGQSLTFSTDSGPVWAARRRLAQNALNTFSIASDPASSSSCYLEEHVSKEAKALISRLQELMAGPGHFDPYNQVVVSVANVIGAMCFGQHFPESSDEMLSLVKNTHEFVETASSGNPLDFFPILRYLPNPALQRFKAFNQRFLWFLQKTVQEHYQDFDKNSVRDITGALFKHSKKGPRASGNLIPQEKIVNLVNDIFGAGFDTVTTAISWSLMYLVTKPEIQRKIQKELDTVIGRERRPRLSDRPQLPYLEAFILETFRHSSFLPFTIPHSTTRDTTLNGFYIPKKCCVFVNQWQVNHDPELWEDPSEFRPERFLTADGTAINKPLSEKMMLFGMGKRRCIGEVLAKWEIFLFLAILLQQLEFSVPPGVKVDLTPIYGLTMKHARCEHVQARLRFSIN

[8] = target: Rho-associated protein kinase 2 (Homo sapiens, UniProt O75116); test: Inhibition of ROCK2 (unknown origin) after 4 hrs by HTRF assay
[9] = Inhibition of ROCK-mediated myosin light chain bisphosphorylation in rat A7R5 cells after 1 hr by fluorescence assay in presence of L-alpha-lysophosphatidic acid; format: cell-based
How it was run: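 A7r5 cells in 20% FBS DMEM, plated 5000/well overnight, serum-starved 4 h in 0.05% FBS DMEM; compound 13333 nM to 18 nM final for 1 h, then 10 μM LPA 10 min; fixed, permeabilized, anti-ppMLC plus IR800 secondary; infrared scan, ppMLC signal normalized to TO-PRO-3 nuclear signal. IC50 as mean of two or more experiments.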

[10] = as §1; format: ADME, organism-based, Plasma; parameters: dose 1 mg/kg, route intravenous; settings: Sprague-Dawley, plasma
[11] = target: Mitogen-activated protein kinase 10 (Homo sapiens, UniProt P53779); test: Inhibition of JNK3 alpha1 (unknown origin) using biotinylated Flag-ATF2 as substrate after 15 mins by HTRF assay
[12] = Clearance in Sprague-Dawley rat at 1 mg/kg, iv by LC-MS/MS analysis; format: ADME, organism-based; parameters: dose 1 mg/kg, route intravenous; settings: in vivo
[13] = target: Serine/threonine-protein kinase MRCK alpha (Homo sapiens, UniProt Q5VT25); test: Inhibition of MRCKalpha (unknown origin) using LCD-AKRRRRLSSLRA-NH2 as substrate after 75 mins by luminescence assay in presence of [33P]ATP
MAP kinase p38 = MAP kinase p38 (Homo sapiens, UniProt O15264+Q15759+Q16539+P53778); test: Inhibition of p38 (unknown origin) using biotinylated Flag-ATF2 as substrate after 30 mins by HTRF assay; format: protein assay
[14] = Aqueous solubility in potassium phosphate buffer at pH 5.5 after 24 hrs by HPLC analysis; format: physicochemical; settings: pH 5.5, 24 h
Cytochrome P450 3A4 = Cytochrome P450 3A4 (Homo sapiens, UniProt P08684); test: Inhibition of CYP3A4 (unknown origin)-mediated midazolam hydroxylation to 1'-Hydroxymidazolam; format: ADME
Cytochrome P450 2C9 = Cytochrome P450 2C9 (Homo sapiens, UniProt P11712); test: Inhibition of CYP2C9 (unknown origin)-mediated tolbutamide hydroxylation to hydroxy tolbutamide; format: ADME
Cytochrome P450 1A2 = target: T2, Cytochrome P450 1A2 (Homo sapiens, UniProt P05177); test: Inhibition of CYP1A2 (unknown origin)-mediated phenaceten demethylation to acetaminophen; format: ADME
T2 sequence (P05177 whole entry): T1 sequence (P05177 whole entry)

Cytochrome P450 2D6 = Cytochrome P450 2D6 (Homo sapiens, UniProt P10635); test: Inhibition of CYP2D6 (unknown origin)-mediated bufuralol hydroxylation to 4'-Hydroxybufuralol; format: ADME
Sequence of Cytochrome P450 2D6 (P10635 whole entry): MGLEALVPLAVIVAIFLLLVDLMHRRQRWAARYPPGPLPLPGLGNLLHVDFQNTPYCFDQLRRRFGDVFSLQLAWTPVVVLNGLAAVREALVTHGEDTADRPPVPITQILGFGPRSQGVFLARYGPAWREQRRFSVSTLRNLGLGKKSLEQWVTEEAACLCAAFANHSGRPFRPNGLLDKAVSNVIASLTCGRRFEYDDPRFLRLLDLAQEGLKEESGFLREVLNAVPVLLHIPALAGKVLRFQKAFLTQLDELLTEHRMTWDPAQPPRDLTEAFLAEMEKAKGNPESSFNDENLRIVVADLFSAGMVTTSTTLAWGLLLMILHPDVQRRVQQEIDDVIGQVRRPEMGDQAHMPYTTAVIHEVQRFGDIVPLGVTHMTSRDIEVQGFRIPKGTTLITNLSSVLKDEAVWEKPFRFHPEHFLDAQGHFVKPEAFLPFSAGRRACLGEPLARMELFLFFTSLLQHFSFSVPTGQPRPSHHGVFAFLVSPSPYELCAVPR

Sequence of Serine/threonine-protein kinase MRCK alpha (Q5VT25 whole entry): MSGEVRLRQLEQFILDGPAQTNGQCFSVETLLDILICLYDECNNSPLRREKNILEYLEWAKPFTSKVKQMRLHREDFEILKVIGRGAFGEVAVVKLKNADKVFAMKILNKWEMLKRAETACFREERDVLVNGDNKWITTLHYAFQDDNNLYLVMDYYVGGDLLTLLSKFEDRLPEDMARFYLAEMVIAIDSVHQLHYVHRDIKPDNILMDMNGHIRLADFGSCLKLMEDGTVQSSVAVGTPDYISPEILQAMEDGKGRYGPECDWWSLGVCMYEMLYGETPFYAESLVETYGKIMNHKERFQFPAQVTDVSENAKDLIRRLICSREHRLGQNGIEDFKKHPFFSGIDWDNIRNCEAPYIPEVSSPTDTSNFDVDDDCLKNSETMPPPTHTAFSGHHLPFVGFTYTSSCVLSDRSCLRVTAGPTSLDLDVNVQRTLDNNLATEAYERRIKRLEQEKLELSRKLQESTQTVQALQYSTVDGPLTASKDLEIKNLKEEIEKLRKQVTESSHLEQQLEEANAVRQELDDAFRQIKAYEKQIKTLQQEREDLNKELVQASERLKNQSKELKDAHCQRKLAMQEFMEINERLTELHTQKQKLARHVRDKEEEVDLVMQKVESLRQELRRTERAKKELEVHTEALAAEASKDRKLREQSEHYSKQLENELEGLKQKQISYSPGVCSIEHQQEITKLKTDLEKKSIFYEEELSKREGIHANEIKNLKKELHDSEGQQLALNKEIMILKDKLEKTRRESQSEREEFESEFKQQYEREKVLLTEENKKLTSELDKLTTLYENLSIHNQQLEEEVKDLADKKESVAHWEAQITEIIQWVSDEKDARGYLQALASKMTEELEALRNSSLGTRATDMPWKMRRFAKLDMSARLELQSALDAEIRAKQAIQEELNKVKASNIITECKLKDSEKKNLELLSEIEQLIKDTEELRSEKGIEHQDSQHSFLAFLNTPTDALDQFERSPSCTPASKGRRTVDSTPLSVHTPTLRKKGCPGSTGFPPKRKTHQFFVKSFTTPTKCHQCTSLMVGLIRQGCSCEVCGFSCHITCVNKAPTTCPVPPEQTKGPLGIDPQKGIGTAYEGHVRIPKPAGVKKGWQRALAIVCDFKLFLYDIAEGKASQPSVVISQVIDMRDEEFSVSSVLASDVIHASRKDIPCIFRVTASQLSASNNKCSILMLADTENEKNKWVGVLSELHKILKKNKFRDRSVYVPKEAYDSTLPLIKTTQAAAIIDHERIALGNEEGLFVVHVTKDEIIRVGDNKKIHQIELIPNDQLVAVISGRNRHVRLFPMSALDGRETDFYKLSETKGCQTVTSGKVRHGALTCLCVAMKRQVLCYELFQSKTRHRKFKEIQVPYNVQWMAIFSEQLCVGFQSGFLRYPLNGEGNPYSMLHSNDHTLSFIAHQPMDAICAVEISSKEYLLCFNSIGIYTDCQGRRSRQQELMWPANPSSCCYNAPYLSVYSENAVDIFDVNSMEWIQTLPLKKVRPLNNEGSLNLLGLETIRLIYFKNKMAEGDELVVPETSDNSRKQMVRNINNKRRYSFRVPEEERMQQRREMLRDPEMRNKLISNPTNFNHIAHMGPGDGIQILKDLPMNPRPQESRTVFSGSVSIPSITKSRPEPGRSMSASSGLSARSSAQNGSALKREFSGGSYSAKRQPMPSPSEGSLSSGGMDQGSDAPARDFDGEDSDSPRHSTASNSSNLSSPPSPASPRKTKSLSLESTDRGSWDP
Sequence of Mitogen-activated protein kinase 10 (P53779 whole entry): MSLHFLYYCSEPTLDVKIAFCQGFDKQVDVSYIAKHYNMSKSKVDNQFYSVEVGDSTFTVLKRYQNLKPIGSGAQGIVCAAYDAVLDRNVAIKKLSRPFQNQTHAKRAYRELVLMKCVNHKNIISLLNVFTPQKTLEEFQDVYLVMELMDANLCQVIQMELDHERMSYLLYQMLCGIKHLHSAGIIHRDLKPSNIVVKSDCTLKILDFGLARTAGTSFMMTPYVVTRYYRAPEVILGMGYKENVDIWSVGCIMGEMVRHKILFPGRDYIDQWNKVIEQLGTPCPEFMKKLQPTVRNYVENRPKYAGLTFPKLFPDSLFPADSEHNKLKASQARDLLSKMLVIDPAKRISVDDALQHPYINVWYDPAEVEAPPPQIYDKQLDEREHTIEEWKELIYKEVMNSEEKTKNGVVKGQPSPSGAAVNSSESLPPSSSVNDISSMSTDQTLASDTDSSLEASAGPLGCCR
Sequence of CYP2D6 (P10635 whole entry): as the sequence (P10635 whole entry) above
Sequence of Rho-associated protein kinase 2 (O75116 whole entry): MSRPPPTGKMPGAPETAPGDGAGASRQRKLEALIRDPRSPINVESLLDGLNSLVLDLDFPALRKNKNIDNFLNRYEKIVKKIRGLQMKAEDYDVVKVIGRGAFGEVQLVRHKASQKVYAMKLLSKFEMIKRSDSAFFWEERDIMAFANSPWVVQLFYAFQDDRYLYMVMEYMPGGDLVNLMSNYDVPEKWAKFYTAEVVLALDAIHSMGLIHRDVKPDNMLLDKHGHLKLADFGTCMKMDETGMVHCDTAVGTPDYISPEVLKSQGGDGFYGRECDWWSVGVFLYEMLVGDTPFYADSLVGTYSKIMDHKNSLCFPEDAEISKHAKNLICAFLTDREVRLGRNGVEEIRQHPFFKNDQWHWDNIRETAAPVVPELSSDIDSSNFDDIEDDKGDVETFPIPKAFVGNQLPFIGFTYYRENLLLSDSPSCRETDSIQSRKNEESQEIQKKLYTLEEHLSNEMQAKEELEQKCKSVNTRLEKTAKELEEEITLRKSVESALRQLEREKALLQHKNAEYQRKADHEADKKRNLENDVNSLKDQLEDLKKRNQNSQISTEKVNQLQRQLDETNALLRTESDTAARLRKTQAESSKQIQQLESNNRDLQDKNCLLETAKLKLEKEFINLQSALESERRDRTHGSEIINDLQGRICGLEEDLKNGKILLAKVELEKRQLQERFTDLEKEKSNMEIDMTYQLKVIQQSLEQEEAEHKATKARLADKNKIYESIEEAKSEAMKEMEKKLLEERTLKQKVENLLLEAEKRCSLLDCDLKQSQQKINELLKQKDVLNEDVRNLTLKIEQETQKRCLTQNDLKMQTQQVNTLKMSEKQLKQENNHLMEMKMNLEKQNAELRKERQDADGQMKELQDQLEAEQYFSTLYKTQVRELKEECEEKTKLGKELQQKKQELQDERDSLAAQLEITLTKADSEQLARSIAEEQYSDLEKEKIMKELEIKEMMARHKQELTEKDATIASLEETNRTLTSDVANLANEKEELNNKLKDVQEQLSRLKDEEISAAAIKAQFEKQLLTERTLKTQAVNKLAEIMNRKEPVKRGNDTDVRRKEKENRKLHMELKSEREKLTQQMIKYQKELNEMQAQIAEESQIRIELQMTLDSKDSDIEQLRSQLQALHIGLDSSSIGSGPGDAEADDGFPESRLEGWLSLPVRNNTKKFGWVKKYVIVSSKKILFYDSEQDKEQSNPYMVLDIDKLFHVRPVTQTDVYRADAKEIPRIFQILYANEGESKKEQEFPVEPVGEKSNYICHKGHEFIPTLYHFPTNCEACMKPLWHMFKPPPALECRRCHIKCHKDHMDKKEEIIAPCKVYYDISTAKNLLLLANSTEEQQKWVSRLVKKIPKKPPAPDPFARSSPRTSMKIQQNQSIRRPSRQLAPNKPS
Sequence of CYP2C9 (P11712 whole entry): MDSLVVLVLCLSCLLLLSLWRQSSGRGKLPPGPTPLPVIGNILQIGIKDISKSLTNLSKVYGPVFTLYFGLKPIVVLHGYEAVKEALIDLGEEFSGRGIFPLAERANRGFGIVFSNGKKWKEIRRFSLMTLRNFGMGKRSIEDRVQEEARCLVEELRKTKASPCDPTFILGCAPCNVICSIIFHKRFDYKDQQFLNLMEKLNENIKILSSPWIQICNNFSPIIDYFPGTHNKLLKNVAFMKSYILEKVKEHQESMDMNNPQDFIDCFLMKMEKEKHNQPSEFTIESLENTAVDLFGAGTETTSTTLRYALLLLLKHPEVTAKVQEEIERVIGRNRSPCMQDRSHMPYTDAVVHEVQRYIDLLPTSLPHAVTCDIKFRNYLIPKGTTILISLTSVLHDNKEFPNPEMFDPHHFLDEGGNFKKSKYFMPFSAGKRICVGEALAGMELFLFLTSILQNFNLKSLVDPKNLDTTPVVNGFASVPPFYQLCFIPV

Structure (SMILES)	inhibition at 10 µM (CYP2C9)	Cmax [1]	pIC50 [2]	inhibition at 10 µM (CYP2D6)	half-life [3]	inhibition at 10 µM (CYP3A4)	Vd [4]	pIC50 [5]	bioavailability [6]	half-life [7]	inhibition at 10 µM (CYP1A2)	pIC50 [8]	pIC50 [9]	AUC [10]	pIC50 [11]	clearance [12]	pIC50 [13]	IC50 (MAP kinase p38)	pIC50 (Cytochrome P450 3A4)	pIC50 (Cytochrome P450 2C9)	other results
O=C(Nc1ccc(-c2cn[nH]c2)cc1)N(CCO)Cc1ccccc1	93%	1100 nM	6.21	29%	114 min	15%	1.9 L/kg	7.48	46%	> 120 min	9%	7.92	7.23	–	–	–	–	–	–	–	AUC (Rattus norvegicus): 3.6 µM·h
O=C(Nc1ccc(-c2cn[nH]c2)cc1)NC(CCO)c1cccc(F)c1 (stereo not given)	71%	9200 nM	6.24	41%	126 min	23%	0.7 L/kg	8.00	28%	> 120 min	-2%	8.70	7.49	9.5 µM·h	< 4.70	4.9 mL/min/kg	5.19	> 20 µM	–	–	–
CCN(Cc1cccc(OC)c1)C(=O)Nc1ccc(-c2cn[nH]c2)cc1O[C@H]1CCN(C)C1	65%	1100 nM	5.17	83%	60 min	53%	2.6 L/kg	8.40	11%	–	9%	9.00	–	1.3 µM·h	< 4.70	30 mL/min/kg	5.81	> 20 µM	–	–	solubility [14]: soluble
COc1cccc(CN(CCO)C(=O)Nc2ccc(-c3cn[nH]c3)cc2)c1	95%	3800 nM	5.52	38%	96 min	37%	1 L/kg	8.22	51%	24 min	-23%	9.00	7.72	4.2 µM·h	< 4.70	11.2 mL/min/kg	5.37	> 20 µM	4.46	5.70	pIC50 (Cytochrome P450 1A2): < 4.00; pIC50 (Cytochrome P450 2D6): 4.40

More lines, in order of rising pIC50 [2], values ahead:

inhibition at 10 µM (CYP2C9)	Cmax [1]	pIC50 [2]	inhibition at 10 µM (CYP2D6)	half-life [3]	inhibition at 10 µM (CYP3A4)	Vd [4]	pIC50 [5]	bioavailability [6]	half-life [7]	inhibition at 10 µM (CYP1A2)	pIC50 [8]	pIC50 [9]	AUC [10]	pIC50 [11]	clearance [12]	pIC50 [13]	IC50 (MAP kinase p38)	pIC50 (Cytochrome P450 3A4)	pIC50 (Cytochrome P450 2C9)	Structure (SMILES)	other results
96%	2600 nM	5.74	45%	60 min	27%	1.1 L/kg	8.40	48%	23 min	9%	9.00	–	5.9 µM·h	< 4.70	9.4 mL/min/kg	5.73	> 20 µM	< 4.00	6.22	COc1cccc(CN(C)C(=O)Nc2ccc(-c3cn[nH]c3)cc2)c1	pIC50 (Cytochrome P450 1A2): < 4.00; pIC50 (Cytochrome P450 2D6): < 4.00
35%	330 nM	6.34	85%	60 min	34%	14 L/kg	8.22	10%	34 min	-29%	9.00	8.40	0.2 µM·h	< 4.70	176 mL/min/kg	5.06	> 20 µM	4.10	4.52	COc1cccc(CN(CCN(C)C)C(=O)Nc2ccc(-c3cn[nH]c3)cc2)c1	pIC50 (Cytochrome P450 1A2): < 4.00; pIC50 (Cytochrome P450 2D6): 5.52; solubility [14]: soluble
